The source of these data is publication PMC3475218 (Theranostics, 2012).

In one data set the test system is neuropilin-1 (NRP-1). Particulars: receptor expressed in angiogenic vasculature; ref [19], [20], [22]; cited from earlier work.
The test system of data set [1] is MDA-MB-231 cells. Kind of data set: Photo-induced cytotoxicity, real-time impedance-based cell analysis. More on the design: species or system human. Particulars: first 24 h post-exposure, before light irradiation; mean of six replicates. In a few lines: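 MDA-MB-231 cells were cultured in RPMI with 9% heat-inactivated FBS, penicillin/streptomycin and 2 mM L-glutamine at 37°C, 5% CO2. Cells were seeded at 10^4 per well on electrode plates, and impedance was read every 15 min. At 24 h, test nanoparticles were added at final photosensitizer concentrations of 0.05–10.00 µM, or Gd-matched control nanoparticles at 2.9–585.0 µM. Cells were kept in darkness for 24 h before washing, with six replicates. Cell index was calculated as background-subtracted impedance.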

For data set [2], the system named is MDA-MB-231 cells. Kind of data set: Photodynamic activity. Format: cell-based, human. Particulars: for DL50 (50% cell growth inhibitory light dose): 652 nm, 24 h incubation, MTT 24 h post-irradiation, six replicates.
Data set [3] has as its system recombinant chimeric neuropilin-1 (NRP-1) protein. Kind of data set: Competitive binding to recombinant NRP-1 protein. Particulars: 5 ng/mL biotinylated VEGF165, 2 µg/mL heparin, 2 h room temperature; n=3. In short, it runs like this:
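Plates coated overnight at room temperature with recombinant chimeric NRP-1 (2 µg/mL in PBS), washed with PBS/0.05% Tween 20, and blocked with PBS/0.5% BSA for 1 h at 37°C. Biotinylated VEGF165 (5 ng/mL, with 2 µg/mL heparin) was added with increasing test nanoparticle concentrations, Gd-matched control nanoparticles, or excess unlabelled VEGF165 (0.5 µg/mL). Streptavidin-HRP colorimetric read-out at 450 nm was expressed relative to the no-competitor control, in triplicate.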

Data set [4] in a line: UV/Vis absorption and fluorescence spectra. The class given is physicochemical. Particulars: from UV/Vis calibration curve of free TPC. In short, it runs like this:
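Absorption spectra were recorded by UV-visible spectrophotometry on ethanol suspensions of nanoparticles and free photosensitizer. Fluorescence spectra were acquired on a spectrofluorimeter with xenon lamp excitation and a thermostatted cell compartment at 25°C.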

Data set [5] in a line: Zeta potential measurement. Particulars: ultrapure water, pH ~ 7.0, 5 mM gadolinium, 20°C, Zetasizer Nano ZS. Format: physicochemical. In short, it runs like this:
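Nanoparticles were suspended in ultrapure water at pH ~7.0 and 5 mM Gd and measured by electrophoretic light scattering (532 nm laser). Readings were taken 2.00 mm from the cell wall with an automatic attenuator at 20°C. Each sample ran 15 runs of 10 s, repeated three times.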

Data set [6] deals with orthotopic U87 human glioblastoma (tumor tissue) in nude rats. Kind of data set: In vivo tumor MRI contrast enhancement kinetics. Also noted: species or system rat. Particulars: i.v., 25 µmol of Gd / 250 g. In short, it runs like this: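 Male athymic nude rats (rnu/rnu) received 5.10^5 U87 cells in 5 μL HBSS stereotactically into the right striatum (0.5 mm anterior, 2.7 mm lateral to bregma) under i.p. ketamine/xylazine. About 20 days later, nanoparticles were given intravenously in 500 µL, diluted in 9‰ NaCl from an iso-osmolar 100 mM Gd stock at pH ~7.4. Tumor MRI signal was normalized to pre-injection and contralateral tissue, and its decline from peak was followed.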

Several values for one entry are separate records, joined by “and”; a condition that tells them apart may be missing. Equal values may be shown once.

Regarding H-ATWLPPR-OH [ATWLPPR], in the data set on neuropilin-1 (NRP-1), the “NRP-1 targeting (qualitative)” value is listed as “selectively target NRP-1 receptor”.

Regarding H-ATWLPPR-OH [NP-TPC-ATWLPPR], the “Cell index before irradiation” value in the data set on MDA-MB-231 cells [1] is “no decrease in cell index values”. Besides, the “DL50 (50% cell growth inhibitory light dose)” value was 9.16 J/cm^2 and 9.2 J/cm^2 with MDA-MB-231 cells [2] (0.1 µM TPC); 2.80 J/cm^2 and 2.8 J/cm^2 in the data set on MDA-MB-231 cells [2] (1.0 µM TPC). For the same substance, the “Photocytotoxic effectiveness, 1.0 µM vs 0.1 µM TPC” value with MDA-MB-231 cells [2] (ratio of DL50 at 0.1 and 1.0 µM) turned out to be 3.3 times. Moreover, in data set [3], the “Binding to NRP-1 (qualitative)” value is given as “greatly displaced”. In addition, in data set [4], the “TPC molecules per nanoparticle” value is recorded as ~ 1.7 TPC molecules per nanoparticle. In data set [5], this substance yielded a Zeta potential of 12.9±4 mV. Besides, the “Rate of decrease of tumor MRI contrast” value in data set [6] (decrease from maximum peak) is -0.0072 .min^-1. For the same substance, in data set [6] (semi-logarithmic presentation of MRI contrast enhancement decrease), the “Half-life in tumor tissue (T1/2)” value came to 1.604 h.
